# Measured values of several laboratories.
# Lines come from different studies, so protocols differ.
# ADRA1D: Alpha-1D adrenergic receptor (ADRA1D, Homo sapiens, UniProt P25100)
# Prostate-specific antigen: Prostate-specific antigen (Homo sapiens, UniProt P07288)
# TMEM97: Sigma intracellular receptor 2 (TMEM97, Homo sapiens, UniProt Q5BJF2)
# lecB: Fucose-binding lectin PA-IIL (lecB, Pseudomonas aeruginosa, UniProt Q9HYN5)
# SIGMAR1: Sigma non-opioid intracellular receptor 1 (SIGMAR1, Cavia porcellus, UniProt Q60492)
# CASP7: Caspase-7 (CASP7, Homo sapiens, UniProt P55210)
# ADRA2B: Alpha-2B adrenergic receptor (ADRA2B, Homo sapiens, UniProt P18089)
Compound,target,observed,mode,method,pH,setting,Ki [nM]
COc1ccc2c(c1)C(=O)N(CCN1CCN(c3ccccc3OC)CC1)C2,ADRA1D,ligand displacement,,radioligand,,,12.4
CCCC[C@H](NC(=O)[C@H](CCC(N)=O)NC(=O)[C@H](CO)NC(=O)[C@H](C)NC(=O)CCCCCN)C(=O)N[C@@H](CCCBr)B(O)O,Prostate-specific antigen,enzyme activity,inhibitor,fluorescence,pH 7.8,,52.1
CCCn1nc(C(=O)N2CCCCC2)c2c1CCC(Nc1ccc(N3CCCCC3)cc1)C2 (stereo not drawn),TMEM97,ligand displacement,,radioligand,,,787
CCCC[C@H](NC(=O)[C@H](CCC(N)=O)NC(=O)[C@H](CO)NC(=O)C[C@@H](Cc1ccc2ccccc2c1)NC(=O)CCCCCN)C(=O)N[C@@H](CCCBr)B(O)O,Prostate-specific antigen,enzyme activity,inhibitor,fluorescence,pH 7.8,,102
O=C1c2ccccc2CCN1CCCCN1CCN(c2ccccn2)CC1,ADRA1D,ligand displacement,,radioligand,,,467
C[C@@H]1O[C@H](CNS(=O)(=O)c2ccc(CCn3cc(CCN4CCN(c5cc6c(cc5F)c(=O)c(C(=O)O)cn6C5CC5)CC4)nn3)s2)[C@@H](O)[C@H](O)[C@@H]1O,lecB,ligand displacement,,FP,,,890
CNc1nc(C#Cc2ccc(Cl)s2)nc2c1ncn2[C@H]1[C@H](O)[C@H](O)[C@]2(C(=O)OC)C[C@H]12,SIGMAR1,ligand displacement,,radioligand,,,8730
CCCC[C@H](NC(=O)[C@H](CCC(N)=O)NC(=O)[C@H](CO)NC(=O)[C@H](Cc1ccccc1)NC(=O)CCCCCN)C(=O)N[C@@H](Cc1ccccc1)B(O)O,Prostate-specific antigen,enzyme activity,inhibitor,fluorescence,pH 7.8,,61.5
COc1cc2c(cc1OC)CN(CCCNC(=O)c1ccc(C(=O)c3ccc([N+](=O)[O-])cc3)cc1)CC2,TMEM97,ligand displacement,,radioligand,,cell membranes,1200
CCCC[C@H](NC(=O)[C@H](CCC(N)=O)NC(=O)[C@H](CO)NC(=O)[C@H](Cc1ccccc1)NC(=O)CCCCCN)C(=O)N[C@@H](CCCBr)B1O[C@@H]2C[C@@H]3C[C@@H](C3(C)C)[C@]2(C)O1,Prostate-specific antigen,enzyme activity,inhibitor,fluorescence,pH 7.8,,73.3
O=c1cc(-c2ccc(O)c(O)c2)oc2cc(O)cc(O)c12,CASP7,enzyme activity,inhibitor,fluorescence,,,130000
COc1ccccc1N1CCN(CCCCN2CCc3ccccc3C2=O)CC1,ADRA1D,ligand displacement,,radioligand,,,14.2
OCCCN1CC[C@@H]2C[C@H]1c1cc(-c3ccc(C(F)(F)F)cc3)ccc12,TMEM97,ligand displacement,,radioligand,,,17
CCCC[C@H](NC(=O)[C@H](CCC(N)=O)NC(=O)[C@H](CO)NC(=O)[C@H](C)NC(=O)CCCCCN)C(=O)N[C@@H](Cc1ccccc1)B(O)O,Prostate-specific antigen,enzyme activity,inhibitor,fluorescence,pH 7.8,,310
CCCCN1CCC(COC(=O)c2ccc(N)c(OCF)c2)CC1,ADRA2B,cell-free assay,,radioligand,,,> 10000
C[C@@H]1O[C@H](CNS(=O)(=O)c2ccc(CCN=[N+]=[N-])s2)[C@@H](O)[C@H](O)[C@@H]1O,lecB,ligand displacement,,FP,,,1520
O=c1c(O)c(-c2ccc(O)c(O)c2)oc2cc(O)cc(O)c12,CASP7,enzyme activity,inhibitor,fluorescence,,,> 300000
CCCC[C@H](NC(=O)[C@H](CCC(N)=O)NC(=O)[C@H](CO)NC(=O)[C@H](Cc1ccccc1)NC(=O)CCCCCNC(=O)c1ccc(I)cc1)C(=O)N[C@@H](CCCBr)B(O)O,Prostate-specific antigen,enzyme activity,inhibitor,fluorescence,pH 7.8,,64.4
O=C(NCCN1CCCCC1)c1cc(Br)ccc1O,SIGMAR1,ligand displacement,,radioligand,,cell membranes,> 10000
CN(Cc1ccc(NC(=O)C2=Cc3cc(-c4ccc(OCCCF)cc4)ccc3CCC2)cc1)C1CCOCC1,ADRA2B,ligand displacement,,radioligand,,,1200
CNC(=O)[C@@]12C[C@@H]1[C@@H](n1cnc3c(NC)nc(C#Cc4ccccc4)nc31)[C@H](O)[C@@H]2O,SIGMAR1,ligand displacement,,radioligand,,,7110
C#CCNCc1ccc(C(=O)c2ccc([N+](=O)[O-])cc2)cc1,TMEM97,ligand displacement,,radioligand,,cell membranes,> 10000
CCCn1nc(C(=O)N2CCCCC2)c2c1CCC(NCCCNC)C2 (stereo not drawn),TMEM97,ligand displacement,,radioligand,,,1990
CCCC[C@H](NC(=O)[C@H](CCCCN)NC(=O)[C@H](CO)NC(=O)[C@H](CO)NC(=O)OCc1ccccc1)C(=O)N[C@@H](CCCBr)B(O)O,Prostate-specific antigen,enzyme activity,inhibitor,fluorescence,pH 7.8,,24.2
Cc1cc(Oc2nccc3ccsc23)ccc1-c1c(C)c(=O)[nH]c(=O)n1C,"Muscarinic acetylcholine receptor M3 (CHRM3, Homo sapiens, UniProt P20309)",ligand displacement,,radioligand,,,4600
O=C(CCCCC1SC[C@@H]2NC(=O)N[C@H]12)NCCCN(CCCN1CCN(C2CCCCC2)CC1)CC(=O)Nc1ccc(C(=O)c2ccccc2)cc1 (stereo in doubt),TMEM97,ligand displacement,,radioligand,,cell membranes,87
O=C(NCCN1CCCCC1)c1ccc(OCCF)c(Br)c1,SIGMAR1,ligand displacement,,radioligand,,cell membranes,36.1
CCCNc1nc2ccccc2n1Cc1ccc(Cl)cc1,ADRA2B,ligand displacement,,radioligand,,,677
C#CCNCCCN1CCN(CCCNC(=O)c2ccc(C(=O)c3ccc([N+](=O)[O-])cc3)cc2)CC1,TMEM97,ligand displacement,,radioligand,,cell membranes,60.1
CN(Cc1ccc(NC(=O)C2=Cc3cc(-c4ccc(OCCCCCF)cc4)ccc3CCC2)cc1)C1CCOCC1,ADRA2B,ligand displacement,,radioligand,,,6810
